Source: ChEMBL document CHEMBL2150944, “Antimalarial activity of pyrroloiminoquinones from the Australian marine sponge Zyzzya sp” (J Med Chem, 2012)
pIC50: −log10 of the molar value. Activity calls are given as the source filed them. The rule behind the calls is not given here.

Tests used:
Plasmodium falciparum [1] = experiment: Antimalarial activity against chloroquine-sensitive Plasmodium falciparum 3D7 trophozoite stage assessed as growth inhibition at 150 nM after 10 hrs by [3H]-hypoxanthine incorporation assay; assay type: functional, organism-based
Procedure, shortened: (§1)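 Synchronous 3D7 rings (~10−16 h post-invasion) or trophozoites (~24−30 h post-invasion), 0.5% parasitemia, 5% hematocrit, exposed 4, 6 or 10 h to compound or 0.04% DMSO vehicle. Cultures are washed, plated in triplicate with 0.5 μCi 3H-hypoxanthine, and incorporation is counted after ~48−72 h. Percent growth is relative to matched vehicle controls, from at least two independent experiments.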

Plasmodium falciparum [2] = experiment: Antimalarial activity against chloroquine-sensitive Plasmodium falciparum 3D7 ring stage assessed as growth inhibition at 75 nM after 10 hrs by [3H]-hypoxanthine incorporation assay; assay type: functional, organism-based; procedure, shortened: as §1
Plasmodium falciparum [3] = experiment: Antimalarial activity against chloroquine-sensitive Plasmodium falciparum 3D7 trophozoite stage assessed as growth inhibition at 75 nM after 10 hrs by [3H]-hypoxanthine incorporation assay; assay type: functional, organism-based; procedure, shortened: as §1
Plasmodium falciparum [4] = experiment: Antimalarial activity against chloroquine-sensitive Plasmodium falciparum 3D7 ring stage assessed as growth inhibition at 150 nM after 10 hrs by [3H]-hypoxanthine incorporation assay; assay type: functional, organism-based; procedure, shortened: as §1
Plasmodium berghei [5] = experiment: Antimalarial activity against chloroquine-sensitive Plasmodium berghei ANKA infected in ip dosed Swiss albino mouse assessed as suppression of parasitemia measured on day 4 post infection by Giemsa staining; assay type: functional; settings: 96 h
Plasmodium berghei [6] = experiment: Antimalarial activity against chloroquine-sensitive Plasmodium berghei ANKA infected in Swiss albino mouse assessed as suppression of parasitemia at 8 mg/kg/day, ip measured on day 4 post infection by Giemsa staining relative to control; assay type: functional; settings: route intraperitoneal
HEK293 = experiment: Cytotoxicity against human HEK293 cells assessed as growth inhibition after 72 hrs by Alamar blue assay; assay type: cell-based; settings: HEK293, 72 h
Procedure, shortened: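 HEK293 adherent cells (3000/well) were incubated with compound for 72 h at 37 °C and 5% CO2. Medium was removed, then 10% Alamar Blue was added for 5−6 h. Fluorescence was read at ex 535/em 590 nm. Inhibition was normalised to DMSO and 10 μM puromycin controls. IC50 came from nonlinear variable-slope regression of % inhibition against log dose.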

Plasmodium falciparum [7] = experiment: Antimalarial activity against chloroquine-sensitive Plasmodium falciparum 3D7 assessed as growth inhibition after 72 hrs by DAPI staining; assay type: functional, organism-based; settings: 3D7, 72 h
Procedure, shortened: (§2)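 P. falciparum 3D7 or Dd2 at 2% or 3% parasitemia, 0.3% hematocrit, exposed 72 h at 37 °C, 5% CO2. Staining with DAPI plus saponin and Triton X-100, 5 h at room temperature in the dark, then confocal imaging and automated counting of parasite spots. Percent inhibition is calculated against DMSO and 2 μM artemisinin controls.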

[8] = Selectivity index, ratio of IC50 for human HEK293 cells to IC50 for chloroquine-sensitive Plasmodium falciparum 3D7; assay type: toxicity, cell-based; settings: read-out: Ratio IC50
[9] = Selectivity index, ratio of IC50 for human HEK293 cells to IC50 for chloroquine-resistant Plasmodium falciparum Dd2; assay type: toxicity, cell-based; settings: read-out: Ratio IC50
Plasmodium falciparum [10] = experiment: Antimalarial activity against chloroquine-resistant Plasmodium falciparum Dd2 assessed as growth inhibition after 72 hrs by DAPI staining; assay type: functional, organism-based; settings: Dd2, 72 h; procedure, shortened: as §2
[11] = target: DNA topoisomerase 2-alpha (Homo sapiens) (UniProt P11388); experiment: Inhibition of topoisomerase 2 by decatenation assay
XRS6 = experiment: Cytotoxicity against Chinese hamster Xrs-6 cells; assay type: cell-based; settings: Cricetulus griseus
HCT-116 = experiment: Cytotoxicity against human HCT116 cells; assay type: functional, cell-based

Chain of DNA topoisomerase 2-alpha (Homo sapiens) (P11388 whole entry): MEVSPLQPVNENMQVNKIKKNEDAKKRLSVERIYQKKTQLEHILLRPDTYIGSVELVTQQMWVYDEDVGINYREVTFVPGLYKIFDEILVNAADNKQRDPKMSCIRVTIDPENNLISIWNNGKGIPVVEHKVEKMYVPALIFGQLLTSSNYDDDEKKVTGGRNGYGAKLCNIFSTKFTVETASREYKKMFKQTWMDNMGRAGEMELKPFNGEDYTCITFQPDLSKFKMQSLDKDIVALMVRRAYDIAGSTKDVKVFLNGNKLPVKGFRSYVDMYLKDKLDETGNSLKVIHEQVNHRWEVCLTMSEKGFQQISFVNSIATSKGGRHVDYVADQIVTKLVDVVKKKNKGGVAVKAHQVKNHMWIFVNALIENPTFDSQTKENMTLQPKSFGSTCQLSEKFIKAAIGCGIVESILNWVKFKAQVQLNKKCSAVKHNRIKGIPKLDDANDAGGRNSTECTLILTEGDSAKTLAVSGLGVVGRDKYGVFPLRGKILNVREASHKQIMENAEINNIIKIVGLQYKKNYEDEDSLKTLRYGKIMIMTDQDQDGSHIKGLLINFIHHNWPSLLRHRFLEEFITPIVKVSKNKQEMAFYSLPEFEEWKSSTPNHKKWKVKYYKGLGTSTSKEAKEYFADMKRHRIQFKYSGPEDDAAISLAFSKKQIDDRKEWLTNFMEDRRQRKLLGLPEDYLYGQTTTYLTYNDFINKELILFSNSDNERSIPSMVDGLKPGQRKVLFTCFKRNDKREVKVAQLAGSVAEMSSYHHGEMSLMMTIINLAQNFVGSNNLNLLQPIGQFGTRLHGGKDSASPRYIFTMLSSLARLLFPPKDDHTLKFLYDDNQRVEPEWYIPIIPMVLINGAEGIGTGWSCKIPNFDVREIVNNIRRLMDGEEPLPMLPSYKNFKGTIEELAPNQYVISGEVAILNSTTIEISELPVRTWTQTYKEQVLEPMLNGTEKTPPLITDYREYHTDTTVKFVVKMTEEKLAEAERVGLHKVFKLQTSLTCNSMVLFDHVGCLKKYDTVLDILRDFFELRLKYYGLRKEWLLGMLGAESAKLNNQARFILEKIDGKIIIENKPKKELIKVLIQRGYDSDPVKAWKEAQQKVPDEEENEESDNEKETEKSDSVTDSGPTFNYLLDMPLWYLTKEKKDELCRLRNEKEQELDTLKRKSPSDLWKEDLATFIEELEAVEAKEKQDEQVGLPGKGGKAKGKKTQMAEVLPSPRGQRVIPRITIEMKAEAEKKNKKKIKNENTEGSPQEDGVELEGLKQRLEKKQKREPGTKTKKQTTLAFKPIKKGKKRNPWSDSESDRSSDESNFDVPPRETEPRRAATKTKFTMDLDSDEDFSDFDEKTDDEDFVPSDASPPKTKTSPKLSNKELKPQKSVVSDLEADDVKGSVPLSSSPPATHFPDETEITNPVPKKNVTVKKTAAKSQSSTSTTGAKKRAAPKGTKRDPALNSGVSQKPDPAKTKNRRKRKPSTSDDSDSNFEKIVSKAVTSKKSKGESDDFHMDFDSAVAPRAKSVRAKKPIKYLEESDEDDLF

C[C@@H]1CC[C@H]2[C@@H](C)C(=O)O[C@@H]3O[C@@]4(C)CC[C@@H]1[C@]32OO4
growth inhibition (GI) (Plasmodium falciparum [1]): Active
growth inhibition (GI) (Plasmodium falciparum [2]): Active
growth inhibition (GI) (Plasmodium falciparum [3]): Active
growth inhibition (GI) (Plasmodium falciparum [4]): Active

CCN(CC)CCCC(C)Nc1ccnc2cc(Cl)ccc12 (stereo not drawn) [CHLOROQUINE]
ED50 (Plasmodium berghei [5]): 1.9 mg/kg/day
Activity (Plasmodium berghei [6]): 35%

CN1CCc2cn(C)c3c2C1=CC(=O)C3=O [DAMIRONES A]
pIC50 (HEK293): < 3.92
pIC50 (Plasmodium falciparum [7]): 5.73
selectivity ratio [8]: > 63
selectivity ratio [9]: > 333
pIC50 (Plasmodium falciparum [10]): 6.44

CN1CCc2c[nH]c3c2C1=CC(=O)C3=O [DAMIRONES B]
pIC50 (HEK293): < 3.92
pIC50 (Plasmodium falciparum [7]): 4.91
selectivity ratio [8]: > 10
selectivity ratio [9]: > 32
pIC50 (Plasmodium falciparum [10]): 5.42

Cn1cc2c3c1C(=O)C(N)=CC3=NCC2 [MAKALUVAMINE A]
IC90 [11]: 41000 nM
pIC50 (XRS6): 7.10
pIC50 (HCT-116): < 6.77

Cn1cc2ccnc3c2c1C(=O)C(N)=C3 [MAKALUVAMINE B]
pIC50 (XRS6): 7.10
pIC50 (HCT-116): < 6.77

C[N+]1=C2C=C(N)C(=O)c3[nH]cc(c32)CC1 [MAKALUVAMINE C]
pIC50 (XRS6): 7.10
pIC50 (HCT-116): < 6.77
